Test results as given in ChEMBL document CHEMBL1123563, “New antifilarial agents. 1. Epoxy sulfonamides and ethynesulfonamides” (J Med Chem, 1987).
Activity calls are given as the source filed them.

Tests used:
[1] = test system: molinema dessetae; experiment: Antifilarial activity against Molinema dessetae in vivo against female adult worms at a dose of 1000 mg/kg subcutaneously once a day for 5 days; Active; type: functional, organism-based; set-up: dose 1000 mg/kg
[2] = test system: molinema dessetae; experiment: Antifilarial activity against Molinema dessetae in vivo against male adult worms at a dose of 1000 mg/kg subcutaneously once a day for 5 days; Active; type: functional, organism-based; set-up: dose 1000 mg/kg
[3] = Antifilarial activity against Molinema dessetae in vivo in Proechimys oris the natural host at a dose of 1000 mg/kg subcutaneously once a day for 5 days. Value is expressed as number of infected P. oris.; type: functional; details: route subcutaneous
[4] = Effective concentration of compound necessary to kill 50% of infective larvae of Molinema dessetae after 7 days was determined in vitro; type: functional
[5] = test system: molinema dessetae;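 also: in vitro assay on infective-stage larvae, EC90 being the concentration lethal to 90% of larvae after 7 days of exposure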
[6] = test system: molinema dessetae; experiment: Antifilarial activity against Molinema dessetae in vivo against male adult worms at a dose of 200 mg/kg subcutaneously once a day for 5 days; Active; type: functional, organism-based; set-up: dose 200 mg/kg
How it was run: (§1)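 Proechimys oris of both sexes were each infected with 200 infective larvae dissected from Aedes aegypti mosquitoes. Microfilaremia was checked, and the rodents were treated 150–180 days post-infection. Compound was given subcutaneously as a 1% carboxymethylcellulose suspension once daily for 5 consecutive days. Microfilaremia was followed for 6 weeks, then adult male and female worms were counted at autopsy. A compound was scored active if no males and ≤1.6 females were found (p = 0.12).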

[7] = test system: molinema dessetae; experiment: Antifilarial activity against Molinema dessetae in vivo against male adult worms at a dose of 50 mg/kg subcutaneously once a day for 5 days; Inactive; type: functional, organism-based; set-up: dose 50 mg/kg; how it was run: as §1
[8] = Antifilarial activity against Molinema dessetae in vivo in Proechimys oris the natural host at a dose of 200 mg/kg subcutaneously once a day for 5 days. Value is expressed as number of infected P. oris.; type: functional; details: route subcutaneous; how it was run: as §1
[9] = Antifilarial activity against Molinema dessetae in vivo in Proechimys oris the natural host at a dose of 50 mg/kg subcutaneously once a day for 5 days. Value is expressed as number of infected P. oris.; type: functional; details: route subcutaneous; how it was run: as §1
[10] = Effective concentration of compound necessary to kill 50% of infective larvae of Molinema dessetae after 7 days was determined in vitro; Value ranges from 20-100; type: functional
How it was run: (§2)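 Infective larvae from the intermediate host were decontaminated and held 20 per 1.5 mL in a biphasic medium: L929 feeder layer with RPMI and fetal calf serum (90:10), plus penicillin and streptomycin. Compound solutions at several concentrations were made in DMSO, and 10 μL of each was added. After 7 days, survival was corrected by control, in duplicate runs. EC ranges are given in μM.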

[11] = test system: molinema dessetae; experiment: Antifilarial activity against Molinema dessetae in vivo against female adult worms at a dose of 200 mg/kg subcutaneously once a day for 5 days; Active; type: functional, organism-based; set-up: dose 200 mg/kg; how it was run: as §1
[12] = test system: molinema dessetae; experiment: Effective concentration of compound necessary to kill 90% of infective larvae of Molinema dessetae after 7 days was determined in vitro; Value ranges from 100-500; type: functional; how it was run: as §2

Compound	Activity [1]	Activity [2]	Activity [3]	EC50 [4] [µM]	EC90 [5] [µM]	Activity [6]	Activity [7]	Activity [8]	Activity [9]	EC50 [10] [µM]	Activity [11]	EC90 [12] [µM]
C[C@@H]1O[C@@H]1P(=O)([O-])[O-].[Na+].[Na+] [PHOSPHOMYCIN DISODIUM]	Active	Active	2	> 500	> 500							
CN(C)S(=O)(=O)[C@@H]1O[C@H]1c1ccccc1						Active	inactive	2	2	100	Active	500
